Rad51 HR inh: human RAD51 strand exchange inhibitors, primary screen, biochemical, fluorescence | inhibition, % at 10 µM | hit rate 0.085% among 200,000 | DNA repair protein RAD51 homolog 1 (Homo sapiens), Q06609 | AID 1385, 2008 | hRad51 DNA strand exchange, fluorescence dequenching;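 active = inhibition above 40% at the single screening dose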
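System: human Rad51 nucleoprotein filaments preassembled on unlabelled ssDNA. Reagent: labelled 47-mer dsDNA for strand exchange. Schedule: 30-min compound preincubation and 15-min exchange, both room temperature. Measured by: FRET fluorescence dequenching, excitation 485 nm, emission 520 nm. Read-out: Fluorescence-based percent inhibition, control- and blank-normalised. Benchmarks: plate controls and plate blanks.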
PKD1 inh: inhibitors of human PKD1 kinase, biochemical, fluorescence polarization; hit rate 0.056% among 200,000; PKD1 kinase fluorescence polarization assay; AID 797, 2007; Serine/threonine-protein kinase D1 (Homo sapiens), Q15139; inhibition, % (no concentration beside the values)
Target sequence (Q15139 whole entry, looked up): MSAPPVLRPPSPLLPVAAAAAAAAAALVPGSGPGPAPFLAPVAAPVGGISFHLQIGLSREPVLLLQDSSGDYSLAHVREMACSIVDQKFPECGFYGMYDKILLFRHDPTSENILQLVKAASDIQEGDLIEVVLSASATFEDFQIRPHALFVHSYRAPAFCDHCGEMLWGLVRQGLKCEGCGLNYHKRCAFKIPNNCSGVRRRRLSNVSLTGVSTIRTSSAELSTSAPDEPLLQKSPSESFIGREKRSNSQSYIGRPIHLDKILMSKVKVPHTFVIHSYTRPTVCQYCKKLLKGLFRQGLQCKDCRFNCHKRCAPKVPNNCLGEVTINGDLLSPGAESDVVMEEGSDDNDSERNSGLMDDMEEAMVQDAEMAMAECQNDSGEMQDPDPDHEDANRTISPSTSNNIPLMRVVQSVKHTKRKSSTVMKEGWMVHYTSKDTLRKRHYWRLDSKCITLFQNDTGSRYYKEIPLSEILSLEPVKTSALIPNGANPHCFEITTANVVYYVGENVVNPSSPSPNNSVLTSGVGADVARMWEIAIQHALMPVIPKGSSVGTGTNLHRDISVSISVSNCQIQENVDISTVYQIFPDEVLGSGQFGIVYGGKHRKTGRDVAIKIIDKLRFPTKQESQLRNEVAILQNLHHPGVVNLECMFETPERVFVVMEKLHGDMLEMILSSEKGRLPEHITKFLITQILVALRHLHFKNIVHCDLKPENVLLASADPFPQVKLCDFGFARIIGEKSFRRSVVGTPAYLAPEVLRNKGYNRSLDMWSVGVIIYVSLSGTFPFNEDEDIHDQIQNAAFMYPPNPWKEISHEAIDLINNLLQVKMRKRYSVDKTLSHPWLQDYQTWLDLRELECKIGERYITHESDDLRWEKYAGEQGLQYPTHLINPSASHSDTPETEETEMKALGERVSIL
Arbovirus anti: antivirals against arbovirus infection, primary screen, cell-based, full library, 10K replicate subset | arbovirus infection cell-based antiviral screen | inhibition, % at 10 µM | hit rate 0.37% among 200,000 | AID 1251, 2008; in the data active = inhibition above about 30%
CHOP inh: inhibitors of CHOP promoter induction, primary screen, cell-based, unfolded protein response, luciferase reporter | hit rate 3.8% among 220,000 | AID 2732, 2010 | CHO-K1 CHOP-promoter luciferase, tunicamycin-induced, 15-18 h | inhibition, % at 10 µM;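 active = compounds that reduced the stress-induced luciferase reporter signal by more than about 70% of percent inhibition, limit read from the data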
Wee1 stabilizer: Wee1 degradation inhibitors, primary screen, cell-based, HeLa, Wee1K328M-luciferase, luminescence; reporter increase, % at 5 µM; HeLa Luc-Wee1K328M stability; 100% = proteasome inhibitor MG132 effect; hit rate 1.2% among 220,000; AID 1321, 2008;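 active = activation above the mean of all tested compounds plus 3 SD, set per screening run, cut at about 8.8% in these data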;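 note: cells exposed to compound for 20 h before luminescence read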
Lmaj promast: Leishmania major promastigote growth inhibition, primary screen; Leishmania major promastigotes, resazurin fluorescence viability; inhibition, % at 10 µM; hit rate 9% among 200,000; AID 1063, 2008;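 note: promastigotes grown with compound for 44 hours at 28 °C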
Each line names hits and unclear results; the compound was inactive in the other large screens. Shown are actives, neighbours in structure and some others; about 12% of the full set was active somewhere. Cut-off read from the data, not from the text of the source, unless noted: active = inhibition above about 50%; inactive = the rest.

N#CC(c1ccccc1)C1CCN(Cc2ccccc2)CC1 (configuration not stated)	Lmaj promast 88
O=C(Nc1ccccc1Cl)Nc1ccccc1Cl	none (no result: PKD1 inh, Arbovirus anti, Lmaj promast)
OCC1CCCN(C2CCN(Cc3nc(Cc4cccc(C(F)(F)F)c4)no3)CC2)C1 (configuration not stated)	Lmaj promast 88.8
O=C1c2cccc3c([N+](=O)[O-])ccc(c23)C(=O)N1CCc1ccccn1	none (no result: PKD1 inh, Arbovirus anti, Lmaj promast)
C[n+]1c2n(c3ccccc31)N=C(c1ccc(-c3ccccc3)cc1)CS2	Lmaj promast 100.3
O=[N+]([O-])c1cc(CN2CCN(c3cccc(C(F)(F)F)c3)CC2)c2cccnc2c1O	CHOP inh 87.2, Lmaj promast 99.0
COc1ccc([N+](=O)[O-])cc1N(CC(O)CN1CCCCC1)S(=O)(=O)c1ccccc1 (configuration not stated)	Lmaj promast 82
Cc1cccc(-n2c(CCc3ccccc3)nnc2SCC(=O)c2ccccc2)c1	none
COc1ccc2c3c(cccc13)N(C)N=C2C	Lmaj promast 99.6 (no result: Rad51 HR inh)
COc1ccc(-n2cc(CNCCCN3CCCC3=O)c(-c3ccccc3Cl)n2)cc1	none
COc1ccccc1NC(=O)CSc1nc2n[nH]c(C)c2c(=N)n1-c1ccccc1Cl	Lmaj promast 65
CCOC(=O)c1cc(-c2ccc(C)cc2)nc2nc(SC)[nH]c(=O)c12	Lmaj promast 56
Cc1ccccc1C1(CCN2CCCCC2)CCOC(C)(C)C1 (configuration not stated)	none (no result: Rad51 HR inh)
O=C(Nc1c(C(=O)c2ccccc2)oc2ccccc12)c1cc(-c2ccccc2O)n[nH]1	CHOP inh 89.7 (no result: Rad51 HR inh)
Cc1ccc(NC(=O)c2sc(N)nc2-c2ccc([N+](=O)[O-])cc2)c(C)c1	none (no result: PKD1 inh, Arbovirus anti, Lmaj promast)
CC(C)(C)c1ccc(OCCN2CCCC2)cc1	Lmaj promast 97
Cc1cccc2c(=O)cc(C)n(Cc3ccccc3)c12	Lmaj promast 59
Cc1nc2c(-c3ccccc3)c(C)nn2c(C)c1CCC(=O)NC(C)CCc1ccco1 (configuration not stated)	Lmaj promast 100
Cc1cccc(NC(=O)CC2SC(=NC3CCCCC3)NC2=O)c1 (configuration not stated)	CHOP inh 74.0
CCOCCCNC(=S)NCCNc1nc2c(C)cccc2cc1C#N	Arbovirus anti 30.5
Cc1cc(C)c(C(=O)Nc2ccc(Br)c(C(F)(F)F)c2)c(C)c1	Lmaj promast 98.2
O=C(CCN1CCN(C/C=C/c2ccccc2)CC1)Nc1ccc(Cl)cc1	Lmaj promast 76
Cc1c(C(=O)N(C)C)sc(NC(=O)c2cccc([N+](=O)[O-])c2)c1C#N	Wee1 stabilizer 10.2
CCOC(=O)C1(CCc2ccccc2)CCN(Cc2ccc(OC)cc2)CC1	Lmaj promast 85 (no result: Rad51 HR inh)
CCOC(=O)N1CCC(N2CCN(c3cc(C)ccc3C)CC2)CC1	Lmaj promast 95
O=S(=O)(Cc1ccccc1)NCC1CCCO1 (configuration not stated)	none
COCCNC(=O)CN(c1cc(C(F)(F)F)ccc1Cl)S(C)(=O)=O	Wee1 stabilizer 10
CC(=O)c1cccc(NC(=O)/C=C/c2ccc([N+](=O)[O-])s2)c1	CHOP inh 74.2
CCOCCCNCc1ccc(OCc2ccccc2C)c(OC)c1	Lmaj promast 98
CCN(CC)CCN(C(=O)Cn1nnc(-c2ccc(C)o2)n1)C(C(=O)NC(C)(C)C)c1cccs1 (configuration not stated)	none
COc1ccccc1NS(=O)(=O)c1cccc(C(=O)N/N=C(\C)c2ccc3c(c2)OCCO3)c1	Lmaj promast 99
Cc1cc(=O)[nH]c(SCC(=O)c2c(N)n(C)c(=O)n(C)c2=O)n1	none
CC(=O)c1cccc(CN2CCCC(CCC(=O)NCc3ccccc3F)C2)c1 (configuration not stated)	Lmaj promast 92
Cc1ccccc1/C=C1\SC(=S)N(/N=C/c2cc([N+](=O)[O-])ccc2O)C1=O	none
CC(=O)c1ccc(Oc2ncnc3sccc23)c(CN2CCOCC2)c1	none
CCn1cc(C(=O)O)c(=O)c2cnc(N3CCN(C(=S)NC(=O)c4ccccc4Cl)CC3)nc21	none (no result: PKD1 inh, Arbovirus anti, Lmaj promast)
OC(COCCOc1ccc(Br)cc1)CN1CCN(Cc2ccccc2)CC1 (configuration not stated)	Lmaj promast 85 (no result: Rad51 HR inh)
COC(=O)C(CCSC)NC(=O)c1cc2c(n(-c3ccc(C)cc3)c1=O)CCCC2=O (configuration not stated)	none
Cc1ccc(-n2cccc2/C=C2/C(=N)N3C(=NC2=O)SN=C3S(C)(=O)=O)cc1Cl	Arbovirus anti 34
NC(=NCCc1c[nH]c2ccccc12)NC(=O)c1ccc(F)cc1	none (no result: PKD1 inh, Arbovirus anti, Lmaj promast)
Nc1ncnc2c1nc(Sc1ccc(Cl)cc1)n2C1OC2COP(=O)(O)O[C@@H]2[C@@H]1O (some centres not stated)	none (no result: Rad51 HR inh, PKD1 inh, Arbovirus anti, Wee1 stabilizer, Lmaj promast)
CC1=C(C(=O)Nc2ccccc2)C(c2ccc(C)o2)n2c(s/c(=C/c3ccccc3)c2=O)=N1 (configuration not stated)	Lmaj promast 95
O=C(Nc1nc(-c2nc3ccccc3s2)cs1)c1ccco1	none
CN(C)/C=N/c1cc(=O)n(C)c(=O)n1Cc1ccccc1	none
Cc1ccc(-c2nc(NCc3ccco3)c3ccccc3n2)cc1	Lmaj promast 100
O=C(Cn1c(=O)oc2cc(S(=O)(=O)N3CCCC3)ccc21)Nc1cccc(C(F)(F)F)c1	Lmaj promast 100
O=Cc1sc(N2CCOCC2)nc1-c1ccccc1	none
CCOc1ccccc1-c1nc2c(s1)CCc1onc(-c3ccc(OC)cc3)c1-2	none (no result: PKD1 inh, Arbovirus anti, CHOP inh, Wee1 stabilizer, Lmaj promast)
CCOC(=O)c1cc(C(=O)OCC)c(=O)[nH]c1N1CCCCC1	none
Cc1ccccc1OCC(=O)NNC(=O)CSc1nc(N)cc(N)n1	none
CN(Cc1cnn(C)c1)S(=O)(=O)c1cccc([N+](=O)[O-])c1	none
COc1ccc(NC(=S)NNC(=O)COc2ccc(Cl)cc2Cl)cc1	none
COc1cc(C2c3c(-c4cc(Cl)c(C)cc4O)n[nH]c3C(=O)N2Cc2cccnc2)ccc1O (configuration not stated)	none
CN(C)C(=S)Nc1cccc(C(F)(F)F)c1	none (no result: PKD1 inh, Arbovirus anti, Lmaj promast)
O=C(O)CSc1cc(C(=O)c2cc(F)ccc2O)cn2c(=O)c3c(-c4ccccc4)csc3nc12	none (no result: Rad51 HR inh, PKD1 inh, Arbovirus anti, Lmaj promast)
O=C(NCCNC1CCC(c2ccccc2)CC1)c1ccc(F)cc1 (configuration not stated)	Lmaj promast 94
CC(=O)c1ccc(OC(=O)c2cc3ccccc3oc2=O)cc1	none
CC(C)(C)c1ccc(-c2nnc(SCC(=O)NC3CCS(=O)(=O)C3)n2N)cc1 (configuration not stated)	none
COc1ccc(/C=C(\C#N)C(=O)OCC(=O)Nc2c(C)cccc2C)cc1	CHOP inh 75.4
CCN(c1cccc(C)c1)C(C(=O)Nc1ccc(OC)cc1)c1cc2c(cc1[N+](=O)[O-])OCO2 (configuration not stated)	Lmaj promast 79
Cc1ccc(NC(=O)C(C)N2C(=O)c3ccccc3C2=O)cc1S(=O)(=O)N1CCOCC1 (configuration not stated)	none
COc1ccc(NCc2nnc(SCC(=O)c3ccc(OC)cc3)o2)cc1	none
Cn1c(-c2ccccc2)c(CCO)c2ccccc21	none
COc1ccc(-c2csc(NC(=O)Cc3cccc4ccccc34)c2C(=O)O)cc1	Arbovirus anti 47
CCOC(=O)c1nn(-c2ccccc2)c2nnc(Cc3ccccc3)c(=O)n12	none (no result: Rad51 HR inh)
CCOc1ccc(OCCCCn2ccnc2)cc1	none (no result: Rad51 HR inh)
Cc1ccc(Cl)cc1NC(=S)N(CCCN1CCN(C)CC1)Cc1cccs1	Lmaj promast 54
Clc1ccc(OCCn2cnc3ccccc32)c(Cl)c1	none
Cc1c2c(n3c(nc4ccccc43)c1C#N)N(CCN(C)C)CC2	none
COCCNC(=O)C(c1ccc(F)cc1)N(C(=O)CCC(=O)Nc1nccs1)c1ccc(C)cc1 (configuration not stated)	none
